ChEMBL document CHEMBL4765456, “Discovery of novel liver X receptor inverse agonists as lipogenesis inhibitors” (Eur J Med Chem, 2020)
Calls of active or inactive are those of the source. The rule behind the calls is not given here.

Experiments:
Format in all cases: cell-based
HepG2 = assay: Cytotoxicity against human HepG2 cells assessed as reduction in cell viability at 10 uM incubated for 48 hrs by MTT assay; settings: hepg2, 48 h
In short: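 HepG2 grown in DMEM with 10% FBS at 37 °C, 5% CO2. Seeded at 1 × 10^5 per well for 24 h, treated 48 h, viability by MTT assay. Means ± SD from three independent experiments.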

3T3-L1 = assay: Cytotoxicity against mouse 3T3-L1 cells assessed as reduction in cell viability at 10 uM incubated for 48 hrs by MTT assay; settings: 3t3-l1, 48 h
In short: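 Mouse 3T3-L1 cells in DMEM with 10% FBS, 1% penicillin/streptomycin, at 37 °C, 5% CO2. Plated at 2 × 10^3 per well for 24 h, then compound for 48 h. MTT read-out of viability. Means ± SD, three independent experiments.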

HEK-293T = assay: Cytotoxicity against human HEK293T cells assessed as reduction in cell viability upto 10 uM incubated for 48 hrs by MTT assay
In short: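 Cells kept in DMEM with 10% FBS and 1% penicillin/streptomycin at 37 °C, 5% CO2. HEK293T seeded at 5 × 10^3 per well for 24 h, then exposed to compound for 48 h. Viability read by MTT. Means ± SD of three independent experiments.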

[1] = molecular target: T1, Oxysterols receptor LXR-alpha (Homo sapiens, UniProt Q13133); assay: Inverse agonist activity at human LXRalpha transfected in human HEK293T cells co-transfected with pSG5 and pGL3/(DR-4)-c-fos-FF-luc/pCMV/Renilla-luc assessed as receptor transactivation incubated for 20 hrs by dual luciferase reporter gene assay
T1 sequence (Q13133 whole entry): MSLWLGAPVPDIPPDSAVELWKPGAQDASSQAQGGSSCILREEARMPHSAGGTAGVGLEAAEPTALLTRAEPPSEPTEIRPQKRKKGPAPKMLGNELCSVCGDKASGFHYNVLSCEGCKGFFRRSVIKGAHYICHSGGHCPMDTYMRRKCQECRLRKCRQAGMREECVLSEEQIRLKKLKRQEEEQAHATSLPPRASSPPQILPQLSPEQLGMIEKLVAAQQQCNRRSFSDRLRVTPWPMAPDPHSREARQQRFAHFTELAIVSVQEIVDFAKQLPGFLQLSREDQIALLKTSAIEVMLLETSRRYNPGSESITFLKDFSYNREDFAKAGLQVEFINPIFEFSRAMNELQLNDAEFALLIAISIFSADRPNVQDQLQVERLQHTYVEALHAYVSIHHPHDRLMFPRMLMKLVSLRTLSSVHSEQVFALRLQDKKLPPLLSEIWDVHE

[2] = molecular target: T2, Oxysterols receptor LXR-beta (Homo sapiens) (UniProt P55055); assay: (§1) Inverse agonist activity at human LXRbeta transfected in human HEK293T cells co-transfected with pSG5 and pGL3/(DR-4)-c-fos-FF-luc/pCMV/Renilla-luc assessed as receptor transactivation incubated for 20 hrs by dual luciferase reporter gene assay
T2 sequence (whole entry): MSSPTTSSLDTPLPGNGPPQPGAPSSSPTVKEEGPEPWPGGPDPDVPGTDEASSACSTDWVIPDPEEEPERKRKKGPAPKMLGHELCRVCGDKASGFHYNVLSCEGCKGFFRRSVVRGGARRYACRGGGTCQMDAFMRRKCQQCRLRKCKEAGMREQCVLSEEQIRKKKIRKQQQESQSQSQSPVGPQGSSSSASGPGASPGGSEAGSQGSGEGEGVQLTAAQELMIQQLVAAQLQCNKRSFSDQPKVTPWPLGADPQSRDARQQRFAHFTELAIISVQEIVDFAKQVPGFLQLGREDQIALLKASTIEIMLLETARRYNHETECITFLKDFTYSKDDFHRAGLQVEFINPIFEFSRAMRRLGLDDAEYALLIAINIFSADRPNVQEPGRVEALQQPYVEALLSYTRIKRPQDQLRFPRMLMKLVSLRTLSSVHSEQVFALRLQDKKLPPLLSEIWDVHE

[3] = molecular target: T3, Oxysterols receptor LXR-beta (Homo sapiens, UniProt P55055); assay: as §1
T3 sequence (P55055 whole entry): T2 sequence (whole entry)

[4] = molecular target: T4, Oxysterols receptor LXR-alpha (Homo sapiens) (UniProt Q13133); assay: Agonist activity at human LXRalpha transfected in human HEK293T cells co-transfected with pSG5 and pGL3/(DR-4)-c-fos-FF-luc/pCMV/Renilla-luc assessed as receptor transactivation at 10 uM incubated for 20 hrs by dual luciferase reporter gene assay; settings: filed as agonist
T4 sequence (whole entry): T1 sequence (Q13133 whole entry)
In short: (§2)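 HEK293T cells seeded at 2 × 10^4 per well for 24 h, then transfected with pGL3/(DR-4)-c-fos-FF-luc, pCMV/Renilla-luc, pSG5/hRXRa and pSG5/hLXRa or pSG5/hLXRb. Compound added 5 h post-transfection and left 20 h. Firefly and Renilla luciferase read by dual-luciferase assay. Means ± SD from three independent experiments.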

[5] = molecular target: T2, Oxysterols receptor LXR-beta (Homo sapiens); assay: Agonist activity at human LXRbeta transfected in human HEK293T cells co-transfected with pSG5 and pGL3/(DR-4)-c-fos-FF-luc/pCMV/Renilla-luc assessed as receptor transactivation at 10 uM incubated for 20 hrs by dual luciferase reporter gene assay; settings: filed as agonist; in short: as §2

| Compound | Activity [2] | Activity [4] | Activity [5] | further results |
| --- | --- | --- | --- | --- |
| CC(C)[C@H]1N(C(=O)OC(C)(C)C)CC[C@]12C(=O)N(c1cccc(-c3ccc(CO)c(S(C)(=O)=O)c3)c1)c1ccccc12 | – | – | – | Activity (HepG2): Non-Toxic; Activity (3T3-L1): Non-Toxic; Activity (HEK-293T): Non-Toxic |
| CC(C)[C@@H]1N(C(=O)OC(C)(C)C)CC[C@@]12C(=O)N(c1cccc(-c3ccc(CO)cc3)c1)c1ccccc12 | – | – | – | IC50 [1]: Not Active |
| CC(C)[C@@H]1N(C(=O)OC(C)(C)C)CC[C@@]12C(=O)N(CCCCl)c1ccccc12 | inactive | – | – | – |
| CC(C)[C@@H]1N(C(=O)OC(C)(C)C)CC[C@@]12C(=O)N(c1cccc(-c3ccc4ccn(C)c4c3)c1)c1ccccc12 | – | – | – | IC50 [3]: > 20 µM; IC50 [1]: Not Active |
| COC(=O)c1ccc(N2C(=O)[C@@]3(CCN(C(=O)OC(C)(C)C)[C@H]3C(C)C)c3ccccc32)cc1S(C)(=O)=O | inactive | Active | Active | – |
| CC(C)[C@@H]1N(C(=O)OC(C)(C)C)CC[C@@]12C(=O)N(c1ccc(CO)cc1)c1ccccc12 | inactive | – | – | – |
| CC(C)[C@@H]1N(C(=O)OC(C)(C)C)CC[C@@]12C(=O)N(c1cccc(-c3ccc(C(=O)O)c(S(C)(=O)=O)c3)c1)c1ccccc12 | – | – | – | IC50 [1]: Not Active |
| CC(C)[C@@H]1N(C(=O)OC(C)(C)C)CC[C@@]12C(=O)N(c1ccc(CO)c(S(C)(=O)=O)c1)c1ccccc12 | inactive | Active | Active | – |
| CC(C)[C@@H]1N(C(=O)C(C)(C)C)CC[C@@]12C(=O)N(c1cccc(-c3ccc(C(=O)N(C)C)c(Cl)c3)c1)c1ccccc12 | inactive | Active | Active | – |
| CC(C)[C@@H]1N(C(=O)OC(C)(C)C)CC[C@@]12C(=O)N(c1cccc(-c3ccc(CO)c(Cl)c3)c1)c1ccccc12 | – | – | – | IC50 [1]: Not Active |

Further lines, with some results ahead:

| Activity [2] | Activity [4] | Activity [5] | Compound | further results |
| --- | --- | --- | --- | --- |
| inactive | – | – | CC(C)[C@@H]1N(C(=O)OC(C)(C)C)CC[C@@]12C(=O)N(CCCC#N)c1ccccc12 | – |
| inactive | Active | Active | CC(C)[C@@H]1N(C(=O)OC(C)(C)C)CC[C@@]12C(=O)N(c1cccc(-c3ccc(C(=O)N(C)C)c(Cl)c3)c1)c1ccccc12 | – |
| inactive | Active | Active | CC(C)[C@@H]1N(C(=O)CC(C)(C)C)CC[C@@]12C(=O)N(c1cccc(-c3ccc(C(=O)N(C)C)c(Cl)c3)c1)c1ccccc12 | – |
| inactive | – | – | COC(=O)c1ccc(N2C(=O)[C@@]3(CCN(C(=O)OC(C)(C)C)[C@H]3C(C)C)c3ccccc32)cc1 | – |
| inactive | – | – | CC(C)[C@@H]1N(C(=O)OC(C)(C)C)CC[C@@]12C(=O)N(CCCC(=O)O)c1ccccc12 | – |
